Structures are written as SMILES. Converted amounts (≈) assume the structure as drawn.

One may read the MIC90 as the lowest concentration that inhibits either 90% of growth or 90% of the strains tested, depending on the study. A lower MIC90 goes with higher susceptibility.

Data set [1] relates to Enterococcus faecalis. The data set can be described thus: Antimicrobial activity against Enterococcus faecalis ATCC 49532 after 24 hrs by Kirby-Bauer agar diffusion assay. The class given is functional. The essentials: (§1)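 Modified Kirby-Bauer well diffusion. Overnight LB cultures (18–24 h) were standardized in 0.9% saline to 0.5 McFarland and mixed into melted MHII agar at 47–50 °C, giving ~5×10³ CFU/mL. 9 mm wells received 50 µL of 2.0 mM compound in 10:1 MeOH:DMSO. Plates were incubated 24 h at 37 °C, then growth-inhibition zone diameter was measured (mm) by caliper.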
(Agar diffusion results depend on both activity and mobility in agar.)

A further data set deals with MCF7. The data set can be described thus: Cytotoxicity against human MCF7 cells. The format is cell-based.
Data set [2] concerns Enterococcus faecalis. The data set can be described thus: Antimicrobial activity against Enterococcus faecalis ATCC 49532 assessed after 18 hrs by broth microdilution method. The format is functional. To be noted: ATCC 49532, 18 h. Summed up: (§2)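 CLSI broth microdilution in cation-adjusted MHII broth. 20 mM DMSO stocks were diluted to 512 µM, then serially 2-fold, giving final 128–0.0625 µM with 5×10⁵ CFU/mL inoculum. Incubated 18 h at 37 °C. MIC90 was the lowest concentration giving 90% inhibition by visual turbidity versus DMSO wells. Run in triplicate.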
(In general: In broth dilution the organism is exposed to a series of concentrations in liquid medium.)

The test system of data set [3] is Micrococcus luteus. The data set can be described thus: Antimicrobial activity against Micrococcus luteus ATCC 10240 assessed after 18 hrs by broth microdilution method. The class given is functional. Conditions: ATCC 10240, 18 h. Summed up: as §2
Another data set deals with HeLa. The data set can be described thus: Cytotoxicity against human HeLa cells. The class given is cell-based.
A further data set deals with PC-3. Briefly: Cytotoxicity against human PC3 cells. The class given is cell-based.
The test system of data set [4] is Micrococcus luteus. The data set can be described thus: Antimicrobial activity against Micrococcus luteus ATCC 10240 after 24 hrs by Kirby-Bauer agar diffusion assay. The class given is functional. The essentials:
as §1

For data set [5], the system named is Staphylococcus aureus. The data set can be described thus: Antimicrobial activity against Staphylococcus aureus SG511 after 24 hrs by Kirby-Bauer agar diffusion assay. The class given is functional. The essentials:
as §1

Data set [6] relates to Staphylococcus aureus. Briefly: Antimicrobial activity against Staphylococcus aureus SG511 assessed after 18 hrs by broth microdilution method. The format is functional. Conditions: SG511, 18 h. The essentials: as §2

`C=C(C)C(C)N(O)c1ncc(C(F)(F)F)cc1Cl` (racemic): the “diameter of the inhibition zone (DIZ)” value in the data set on Enterococcus faecalis [1] is on record as 13 mm; with Micrococcus luteus [4], 15 mm; in the data set on Staphylococcus aureus [5] it was 0 mm. The Activity entry in the data set on MCF7, with HeLa and with PC-3 was “Non-toxic” in each case. Further, the MIC90 is over 128 µM against Enterococcus faecalis [2], 128 µM (≈ 35.9 µg/mL) with Micrococcus luteus [3] and over 128 µM in the data set on Staphylococcus aureus [6].
In the case of `ON(Cc1ccc(OC(F)(F)F)cc1)c1ccccn1`, the results for the “diameter of the inhibition zone (DIZ)” value with Enterococcus faecalis [1], in the data set with Micrococcus luteus [4] and in the data set with Staphylococcus aureus [5] were 15 mm, 17 mm and 14 mm, respectively. Further, the Activity result in the data set on MCF7, in the data set on HeLa and in the data set with PC-3 was “Non-toxic” throughout. Also, the figures for the MIC90 against Enterococcus faecalis [2], with Micrococcus luteus [3] and against Staphylococcus aureus [6] were over 128 µM, 128 µM (≈ 36.4 µg/mL) and over 128 µM, respectively.
On to `C=C(C)C(CC/C(C)=C/CO)N(O)c1cccc(CC)n1` (racemic), for which the entries for the “diameter of the inhibition zone (DIZ)” value with Enterococcus faecalis [1], in the data set on Micrococcus luteus [4] and in the data set with Staphylococcus aureus [5] were 19 mm, 31 mm and 18 mm, respectively. For the same molecule, the Activity result with MCF7, in the data set on HeLa and with PC-3 was “Non-toxic” throughout. For the same molecule, the MIC90 against Enterococcus faecalis [2] was over 128 µM; in the data set on Micrococcus luteus [3], 2 µM (≈ 0.581 µg/mL); against Staphylococcus aureus [6] it was over 128 µM.
`ON(Cc1cccc(Oc2ccccc2)c1)c1ccccn1`: the “diameter of the inhibition zone (DIZ)” value in the data set on Enterococcus faecalis [1] was 0 mm; with Micrococcus luteus [4], 12 mm; with Staphylococcus aureus [5], 13 mm. The Activity result with MCF7, in the data set on HeLa and in the data set with PC-3 was “Non-toxic” throughout. Besides, the MIC90 against Enterococcus faecalis [2], with Micrococcus luteus [3] and in the data set with Staphylococcus aureus [6] was over 128 µM throughout.
With `C=C(C)C(CCC(C)=O)N(O)c1ccccn1` (racemic), the “diameter of the inhibition zone (DIZ)” value with Enterococcus faecalis [1] came to 16 mm; with Micrococcus luteus [4] it was 30 mm; in the data set on Staphylococcus aureus [5], 15 mm. The Activity result in the data set with MCF7, in the data set on HeLa and in the data set with PC-3 was “Non-toxic” in each case. The MIC90 was over 128 µM against Enterococcus faecalis [2], 16 µM (≈ 3.75 µg/mL) against Micrococcus luteus [3] and 128 µM (≈ 30 µg/mL) against Staphylococcus aureus [6].
As to `ON(Cc1ccc(C(F)(F)F)cc1)c1ccccn1`, the “diameter of the inhibition zone (DIZ)” value in the data set on Enterococcus faecalis [1] worked out at 15 mm; with Micrococcus luteus [4], 16 mm; with Staphylococcus aureus [5], 15 mm. Besides, the Activity entry with MCF7, in the data set with HeLa and with PC-3 was “Non-toxic” each time. Also, the values for the MIC90 in the data set with Enterococcus faecalis [2], with Micrococcus luteus [3] and in the data set with Staphylococcus aureus [6] were over 128 µM, 128 µM (≈ 34.3 µg/mL) and over 128 µM, respectively.
As for `C=C(C)C(C)N(O)c1ncccc1C` (racemic), the “diameter of the inhibition zone (DIZ)” value in the data set on Enterococcus faecalis [1] came out at 19 mm; with Micrococcus luteus [4], 25 mm; with Staphylococcus aureus [5], 10 mm. Also, the Activity result with MCF7, in the data set on HeLa and in the data set with PC-3 was “Non-toxic” in each case. The MIC90 against Enterococcus faecalis [2] is over 128 µM; against Micrococcus luteus [3], 16 µM (≈ 3.08 µg/mL); in the data set on Staphylococcus aureus [6], over 128 µM.
With `C=C(CN(O)c1ccccn1)c1ccccc1`, the “diameter of the inhibition zone (DIZ)” value in the data set with Enterococcus faecalis [1] is on record as 18 mm; in the data set on Micrococcus luteus [4], 20 mm; in the data set with Staphylococcus aureus [5], 19 mm. The Activity result in the data set with MCF7, with HeLa and in the data set on PC-3 was “Non-toxic” each time. Also, the MIC90 was over 128 µM in the data set on Enterococcus faecalis [2], 64 µM (≈ 14.5 µg/mL) in the data set on Micrococcus luteus [3] and 32 µM (≈ 7.24 µg/mL) against Staphylococcus aureus [6].
For `CN(O)c1ccccn1`, the “diameter of the inhibition zone (DIZ)” value in the data set with Enterococcus faecalis [1] is 0 mm; in the data set on Micrococcus luteus [4], 18 mm; in the data set with Staphylococcus aureus [5] it was 0 mm. The Activity result with MCF7, in the data set on HeLa and with PC-3 was “Non-toxic” each time. Also, the MIC90 is over 128 µM against Enterococcus faecalis [2], at least 128 µM against Micrococcus luteus [3] and over 128 µM against Staphylococcus aureus [6].
On to `C=C(C)C(C)N(O)c1ccc2ccccc2n1` (racemic), for which the “diameter of the inhibition zone (DIZ)” value stood at 13 mm in the data set with Enterococcus faecalis [1], 31 mm in the data set on Micrococcus luteus [4] and 13 mm in the data set on Staphylococcus aureus [5]. Moreover, the Activity result in the data set with MCF7, with HeLa and with PC-3 was “Non-toxic” throughout. Moreover, the MIC90 against Enterococcus faecalis [2] is over 128 µM; in the data set on Micrococcus luteus [3] it was 8 µM (≈ 1.83 µg/mL); against Staphylococcus aureus [6], 128 µM (≈ 29.2 µg/mL).
On to `C=C(C)C(C)N(O)c1ccc(Br)cn1` (racemic), for which the “diameter of the inhibition zone (DIZ)” value with Enterococcus faecalis [1] is recorded as 19 mm; in the data set on Micrococcus luteus [4] it was 35 mm; in the data set with Staphylococcus aureus [5], 17 mm. Further, the Activity result in the data set with MCF7, in the data set on HeLa and in the data set on PC-3 was “Non-toxic” each time. In addition, the MIC90 in the data set with Enterococcus faecalis [2] was over 128 µM; against Micrococcus luteus [3], 4 µM (≈ 1.03 µg/mL); in the data set on Staphylococcus aureus [6], over 128 µM.
Turning to `C=C(C)C(C)N(O)c1ncc(Cl)cc1Cl` (racemic), the “diameter of the inhibition zone (DIZ)” value in the data set with Enterococcus faecalis [1] is 14 mm; in the data set with Micrococcus luteus [4], 27 mm; in the data set on Staphylococcus aureus [5] it was 0 mm. Besides, the Activity result in the data set on MCF7, in the data set with HeLa and with PC-3 was “Non-toxic” each time. Also, the MIC90 with Enterococcus faecalis [2] is over 128 µM; against Micrococcus luteus [3], 16 µM (≈ 3.95 µg/mL); in the data set with Staphylococcus aureus [6], over 128 µM.
Regarding `C=C(C)C(C)(C)N(O)c1ccccn1`, the “diameter of the inhibition zone (DIZ)” value in the data set with Enterococcus faecalis [1] is given as 18 mm; with Micrococcus luteus [4] it was 33 mm; with Staphylococcus aureus [5], 15 mm. In addition, the Activity entry in the data set on MCF7, in the data set with HeLa and with PC-3 was “Non-toxic” throughout. Besides, the MIC90 in the data set with Enterococcus faecalis [2] was over 128 µM; in the data set with Micrococcus luteus [3], 4 µM (≈ 0.769 µg/mL); with Staphylococcus aureus [6] it was 128 µM (≈ 24.6 µg/mL).
As for `C=C(C)C(C)N(O)c1cc(C)on1` (racemic), the “diameter of the inhibition zone (DIZ)” value in the data set on Enterococcus faecalis [1] is listed as 13 mm; with Micrococcus luteus [4], 21 mm; with Staphylococcus aureus [5], 0 mm. The Activity result with MCF7, with HeLa and with PC-3 was “Non-toxic” in each case. For the same molecule, the MIC90 in the data set with Enterococcus faecalis [2] was over 128 µM; in the data set on Micrococcus luteus [3], 64 µM (≈ 11.7 µg/mL); in the data set with Staphylococcus aureus [6], over 128 µM.
With `ON(CCc1ccccc1)c1ccccn1`, the “diameter of the inhibition zone (DIZ)” value with Enterococcus faecalis [1] is 15 mm; with Micrococcus luteus [4] it was 16 mm; in the data set on Staphylococcus aureus [5] it was 0 mm. Further, the Activity result with MCF7, in the data set on HeLa and with PC-3 was “Non-toxic” in each case. Moreover, the MIC90 is over 128 µM in the data set with Enterococcus faecalis [2], 128 µM (≈ 27.4 µg/mL) with Micrococcus luteus [3] and over 128 µM in the data set with Staphylococcus aureus [6].
As for `C=C(C)C(C)N(O)c1ccc(Cl)cn1` (racemic), the “diameter of the inhibition zone (DIZ)” value in the data set with Enterococcus faecalis [1] is given as 21 mm; in the data set with Micrococcus luteus [4], 40 mm; in the data set on Staphylococcus aureus [5] it was 18 mm. For the same molecule, the Activity entry with MCF7, in the data set on HeLa and in the data set on PC-3 was “Non-toxic” throughout. Further, the MIC90 in the data set with Enterococcus faecalis [2] is at least 128 µM; against Micrococcus luteus [3] it was 2 µM (≈ 0.425 µg/mL); against Staphylococcus aureus [6], 128 µM (≈ 27.2 µg/mL).
`COc1ccc(CON(C)c2ccccn2)cc1`: the Activity entry in the data set with MCF7, in the data set with HeLa and with PC-3 was “Non-toxic” throughout. In the data set with Micrococcus luteus [4], the “diameter of the inhibition zone (DIZ)” value is “<=14 mm”.
Regarding `CO[C@@H]1C=CC[C@H]1N(O)c1ncccc1C` (racemic), the Activity entry with MCF7, in the data set on HeLa and with PC-3 was “Non-toxic” each time. Besides, the “diameter of the inhibition zone (DIZ)” value in the data set with Micrococcus luteus [4] is over 14 mm.
Consider `Cc1cc(N(O)[C@@H]2C=CC(OC(C)(C)C)C2)no1` (mixture of isomers), for which the Activity result with MCF7, in the data set on HeLa and with PC-3 was “Non-toxic” each time. The “diameter of the inhibition zone (DIZ)” value in the data set with Micrococcus luteus [4] is reported as over 14 mm.
As to `O=Nc1ccccn1`, the Activity result in the data set with MCF7, with HeLa and in the data set on PC-3 was “Non-toxic” in each case. Moreover, the “diameter of the inhibition zone (DIZ)” value in the data set with Micrococcus luteus [4] was “<=14 mm”.
`CO[C@@H]1C=CC[C@H]1N(O)C(=O)OC(C)(C)C` (racemic): the Activity result in the data set with MCF7, with HeLa and with PC-3 was “Non-toxic” throughout. In addition, the “diameter of the inhibition zone (DIZ)” value in the data set on Micrococcus luteus [4] is “<=14 mm”.
For `CCc1cccc(N=O)n1`, the Activity entry in the data set with MCF7, in the data set with HeLa and with PC-3 was “Non-toxic” throughout. For the same molecule, the “diameter of the inhibition zone (DIZ)” value with Micrococcus luteus [4] is recorded as “<=14 mm”.
